Test results reported in article PMC6263152 (Journal of medicinal chemistry, 2018).

Columns and labels:
PC3 (PSMA−) cells = assay: FACS flow cytometry nonspecific binding control, PC3 cells
Procedure, shortened: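 PSMA− PC3 cells (luciferase/GFP-expressing) were incubated with 0.1–100 nM test compound for 1 h at 37 °C. Cell-bound fluorescence was read by flow cytometry in the Cy3 channel (488 nm, 22 mW excitation; 620/30 emission filter). Curves were fitted with a two-parameter exponential function. Flow experiments were run in duplicate.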

[1] = tested on: PC3-PIP (PSMA+) vs PC3 (PSMA−) cell containing myocutaneous tissue; assay: Ex vivo γ-scintillated biodistribution in mice bearing PC3 and PC3-PIP cells; design: species or system C57BL/6 mice; conditions: 2 h after iv injection, γ-scintillation of excised tissue
Procedure, shortened: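 Male C57BL/6 mice, 5–6 weeks old, 20–25 g (n = 6), were given 3 × 10^6 (18 mg) PC3 cells s.c. in the left flank and PC3-PIP cells in the right flank. After 15 min, radiotracer (100 μL, 80 μCi, 25 μM; 2.5 nmol) went i.v. via the tail vein. Mice were killed by cervical dislocation at 2 h. Organs and flank myocutaneous tissue were weighed and γ-counted as %ID per gram, mean ± SEM.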

Defluoridation stability = format: in vitro ADME
[2] = Optical properties in 1× PBS; format: physicochemical; conditions: pH 7.5
[3] = tested on: PC3-PIP (PSMA+) and PC3 (PSMA−) cell containing tissue; assay: PET/CT imaging in mice bearing PC3 and PC3-PIP cells; format: in vivo, C57BL/6 mice
Procedure, shortened: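 Male C57BL/6 mice received s.c. 3 × 10^6 (18 mg) PC3 cells in the left flank and PC3-PIP cells in the right flank (n = 6); mice without cells served as controls (n = 5). 15 min later, [18F]-labelled test compound (80 μCi, 2.5 nmol, 100 μL) was given i.v. by tail vein. A 10 min CT then a 15 min PET scan were acquired at 2 and 6 h, shown as maximum intensity projections.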

CC1(C)C(/C=C/C=C2\N(CCCCCC(=O)NCCCC[C@H](NC(=O)N[C@H](CCC(=O)O)C(=O)O)C(=O)O)c3ccc(S(=O)(=O)O)cc3C2(C)C)=[N+](CCCCCC(=O)NCCCCn2cc(C[N+](C)(C)C[B-](F)(F)F)nn2)c2ccc(S(=O)(=O)O)cc21 [[^19F]-4, ((((1-(4-(6-(2-((E)-3-((Z)-1-(6-(((S)-5-Carboxy-5-(3-((R)-1,3-dicarboxypropyl)ureido)pentyl)amino)-6-oxohexyl)-3,3-dimethyl-5-sulfoindolin-2-ylidene)prop-1-en-1-yl)-3,3-dimethyl-5-sulfo-3H-indol-1-ium-1-yl)hexanamido)butyl)-1H-1,2,3-triazol-4-yl)methyl)dimethylammonio)methyl) Trifluoroborate]
Nonspecific binding to PC3 (PC3 (PSMA−) cells): not observed
Activity in PC3-PIP (PSMA+) vs PC3 (PSMA−) containing myocutaneous tissue [1]: 175 fold
Defluoridation (Defluoridation stability; 7 days room temperature incubation with fetal bovine serum): Less than 1%
Chemical decomposition (defluoridation) (Defluoridation stability; physiological conditions): not observed
Extinction coefficient ([2]; 1 mM PBS): 159 000 M^−1 cm^−1
Quantum yield φ [2]: 0.06
Liberation of [18F]-fluoride ion (defluoridation) in vivo [3]: not observed
